Activity calls are given as the source filed them.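 How the source made its calls, unless noted: active means visual image review flags a hit and inhibition of aggregation exceeds 20%; inconclusive means visual hit but inhibition at or below 20%; inactive means no hit on visual image review.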

A short description of test [1]: inhibitors of TNFa-induced NFkB p65 translocation, primary screen, imaging, HUVEC, MLSMR starter and 10KST1 sets (AID 438;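 active means inhibition above 20% together with a positive visual image hit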;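 further: compound added about 3h40 before a 20 min TNFalpha stimulation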;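 on inhibition: signal is the nuclear over cytoplasmic p65 intensity ratio per well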). The settings on record: HUVEC TNFa-induced p65 nuclear translocation; cell count: measured here: nuclei count (cytotoxicity indicator), at 2.08 µM; inhibition: at 2 µM, stronger effect = higher value, 0% TNFa-plus-vehicle, 100% no-TNFa wells.
Test [2] can be described thus: reduction of polyQ htt aggregates in cells – imaging, exon1htt(103Q)mCFP cells, high-content imaging, primary screen (AID 483).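 Further: compound exposure lasted 3 days before fixation.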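 On nuclei count: percent of the per-plate median nuclei count of sample wells.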 The settings on record: exon1htt(103Q)mCFP cell line, aggregate imaging, at 2 µM; inhibition of aggregation: stronger effect = higher value; nuclei count: measured here: cell count, toxicity.
Test [3] can be described thus: endothelial E-selectin expression blockers – imaging, HUVEC, immunofluorescence, MLSMR starter and 10KST1 sets, primary screen (AID 487;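 active means visually confirmed hit in the image check and inhibition above 20%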;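 on inhibition: signal is fraction of cell area covered by stained E-selectin grains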;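 on nuclei count: 100% = median nuclei count of all wells on the same plate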). The settings on record: HUVEC TNFalpha-induced E-selectin immunofluorescence imaging, at 2 µM; inhibition: stronger effect = higher value; nuclei count: measured here: cell number, toxicity.
Test [4] concerns the target Voltage-gated potassium channel subunit beta-2 (Rattus norvegicus) (UniProt P62483). The experiment in a line: inhibitors of rat Kvbeta2 reductase activity – biochemical, NADPH fluorescence, primary screen (AID 622;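 active means fluorescence slope higher than the sample average by over 3 SD, cut at about -0.22 in these data, passing the limit was not always enough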;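 further: slope of raw intensity against log time taken from 70 to 1610 s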). Conditions: recombinant KvBeta, 4-cyanobenzaldehyde reduction, at 10 µM, stronger effect = higher value.
Test [5] has the same target. Briefly: enhancers of rat Kvbeta2 NADPH turnover – biochemical, NADPH fluorescence, primary screen (AID 623;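 active means NADPH fluorescence slope more negative than the mean of all samples by about 3 SD, 99.7% confidence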;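 further: fluorescence intensity change per second fitted from 20 to 320 s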). Conditions: Recombinant KvBeta, NADPH fluorescence decrease slope, 10 min; at 10 µM; stronger effect = lower value.
Test [6] addresses Muscarinic acetylcholine receptor M4 (Homo sapiens) (UniProt P08173). The experiment in a line: M4-linked GIRK flux change, two-sided – cell-based, HEK293 M4/GIRK, thallium flux, BTC-AM, M4 allosteric agonist project, primary screen (AID 625;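 active means fluorescence slope after compound addition differing from the mean of all tested samples at 99.7% confidence, mostly higher but some lower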;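 further: thallium influx through GIRK channels coupled to M4 in HEK293 cells with BTC-AM dye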). The settings on record: at 10 µM, actives lie on both sides. The method in brief:
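assay system = HEK293 cells with M4 receptor and GIRK channels | medium = pH 7.3 thallium assay buffer | doses = 10 µM final, single point | timing = cells overnight at 37 °C, BTC-AM loading 1 h, reads 2 min total | signal = BTC-AM fluorescence, 1 Hz kinetic reads | read-out = post-addition slope, 15–24 s, of baseline-normalized fluorescence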

A short description of test [7]: blockers of RIG-like receptor reporter activation – cell-based, Sendai virus stimulus, luciferase, 10K MLSCN set, TLR/RLR signaling modifier project, primary screen (AID 602276;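 active means inhibition at or above 50% at 10 µM; inactive means inhibition below 50%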;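 further: firefly luciferase from ISG56 promoter only with Renilla not read in this screen; 0% = Sendai virus plus DMSO and 100% = medium plus DMSO without virus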). Conditions: HEK293 RL24 IRF3 luciferase reporter, at 10 µM, stronger effect = higher value. (In general: A reporter such as luciferase makes a cellular process visible.)
A short description of test [8]: TLR3 IRF3 reporter activation blockers – cell-based, poly I:C stimulus, luciferase, 10K MLSCN set, primary screen (AID 602277;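 active means inhibition of the reporter signal at or above 50%; inactive means inhibition below 50%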). Conditions: HEK293-TLR3 RL24 IRF3 luciferase reporter, at 10 µM, stronger effect = higher value.

Muscarinic acetylcholine receptor M4 (Homo sapiens), sequence (P08173 whole entry, looked up): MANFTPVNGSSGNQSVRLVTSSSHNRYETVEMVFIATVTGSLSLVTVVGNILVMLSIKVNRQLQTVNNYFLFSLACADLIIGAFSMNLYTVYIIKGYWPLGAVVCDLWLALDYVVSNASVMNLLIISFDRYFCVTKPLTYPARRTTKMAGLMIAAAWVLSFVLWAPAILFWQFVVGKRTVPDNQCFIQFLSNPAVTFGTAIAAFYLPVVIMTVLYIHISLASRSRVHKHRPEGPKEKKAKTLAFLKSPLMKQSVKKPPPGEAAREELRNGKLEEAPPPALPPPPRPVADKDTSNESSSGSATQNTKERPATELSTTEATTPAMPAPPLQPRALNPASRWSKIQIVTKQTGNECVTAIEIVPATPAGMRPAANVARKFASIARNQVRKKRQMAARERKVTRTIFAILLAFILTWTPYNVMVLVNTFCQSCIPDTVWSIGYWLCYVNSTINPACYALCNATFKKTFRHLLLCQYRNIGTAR
Voltage-gated potassium channel subunit beta-2 (Rattus norvegicus), sequence (P62483 whole entry, looked up): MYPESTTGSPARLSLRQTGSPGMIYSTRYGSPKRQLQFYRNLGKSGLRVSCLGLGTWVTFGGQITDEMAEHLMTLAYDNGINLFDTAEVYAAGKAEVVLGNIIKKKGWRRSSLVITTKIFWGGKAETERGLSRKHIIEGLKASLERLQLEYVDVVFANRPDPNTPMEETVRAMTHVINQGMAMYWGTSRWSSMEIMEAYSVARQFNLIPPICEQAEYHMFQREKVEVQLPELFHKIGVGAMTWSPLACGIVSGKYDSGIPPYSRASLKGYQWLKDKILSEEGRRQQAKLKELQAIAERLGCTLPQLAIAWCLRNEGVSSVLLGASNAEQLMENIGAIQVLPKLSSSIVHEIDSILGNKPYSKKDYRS

The term inhibition denotes the change of the read-out against control, counted positive when it falls. Regarding `CC1CN(c2nc3ccccn3c(=O)c2/C=C(\C#N)S(=O)(=O)c2ccccc2)CC(C)O1` (centres undefined), in test [1], the cell count was 570. The inhibition in test [1] is 8.1% (inactive); in test [3], 56.6% (inactive); in test [7], -1.56% (inactive); in test [8], -21.6% (inactive). The inhibition of aggregation in test [2] was 3.6% (inactive). Moreover, the nuclei count turned out to be 98.6% in test [2] and 104% in test [3]. In addition, the figures for the fluorescence slope in test [4] and in test [6] were -0.513 (inactive) and 0.00288 (inactive), respectively. In test [5], the NADPH fluorescence slope was -0.000138 (inactive).
With `Cn1c(=O)c2c(nc(N3CCCCC3)n2CCSc2nc3ccccc3o2)n(C)c1=O`, in test [1], the cell count worked out at 248. Further, the inhibition was -3.6% (inactive) in test [1], 28.4% (inactive) in test [3], -13.5% (inactive) in test [7] and -11.3% (inactive) in test [8]. Further, the inhibition of aggregation in test [2] was 2.8% (inactive). Further, the values for the nuclei count in test [2] and in test [3] were 71.3% and 94.2%, respectively. Moreover, the fluorescence slope in test [4] is -0.451 (inactive); in test [6] it was 0.00597 (inactive). In addition, the NADPH fluorescence slope in test [5] is 4.5e-05 (inactive).
For `Cc1occc1C(=O)Nc1ccccc1NC(=O)c1ccoc1C`, in test [1], the cell count was 425. Moreover, the inhibition was -11.5% (inactive) in test [1], 40.5% (inactive) in test [3], 12.7% (inactive) in test [7] and 24.7% (inactive) in test [8]. For the same molecule, the inhibition of aggregation in test [2] is 29.8% (inactive). Further, the values for the nuclei count in test [2] and in test [3] were 87.4% and 90.2%, respectively. The fluorescence slope was -0.543 (inactive) in test [4] and 0.00485 (inactive) in test [6]. Besides, the NADPH fluorescence slope in test [5] is -3.1e-05 (inactive).
As for `Cc1nnc(N(Cc2ccco2)C(=O)c2cccc(C#N)c2)s1`, the cell count in test [1] came out at 428. Also, the inhibition in test [1] is 7.3% (inactive); in test [3] it was 11.7% (inactive); in test [7], -0.114% (inactive); in test [8], 5.23% (inactive). Moreover, the inhibition of aggregation in test [2] was 9.6% (inactive). Further, the nuclei count in test [2] came to 101%; in test [3], 111%. Moreover, the fluorescence slope was -0.569 (inactive) in test [4] and 0.00607 (inactive) in test [6]. Moreover, the NADPH fluorescence slope in test [5] was -1.4e-05 (inactive).
Turning to `Cc1ccccc1NC(=O)N1C2CCCC1CC(NC(=O)C1CC1)C2` (centres undefined), the cell count in test [1] was 747. Moreover, the inhibition in test [1] was -16.7% (inactive); in test [3] it was 64.2% (inactive); in test [7], 16.2% (inactive); in test [8], 16.2% (inactive). Moreover, the inhibition of aggregation in test [2] is -5.1% (inactive). The nuclei count in test [2] stood at 107%; in test [3], 94.5%. Also, the fluorescence slope is -0.361 (inactive) in test [4] and 0.00599 (inactive) in test [6]. The NADPH fluorescence slope in test [5] is 8.6e-05 (inactive).
For `Cc1nnc(SCc2cnc(-c3ccccc3)o2)[nH]c1=O`, the cell count in test [1] worked out at 332. The inhibition is -2.2% (inactive) in test [1], -82.5% (inactive) in test [3], 10.2% (inactive) in test [7] and 12.4% (inactive) in test [8]. In addition, the inhibition of aggregation in test [2] was 12.4% (inactive). Also, the nuclei count came out at 92.7% in test [2] and 118% in test [3]. Moreover, the results for the fluorescence slope in test [4] and in test [6] were -0.591 (inactive) and 0.00323 (inactive), respectively. For the same molecule, the NADPH fluorescence slope in test [5] was -1.9e-05 (inactive).
With `Cc1ccc(NC2c3ncccc3C(=O)N2C2CCCCC2)cc1C` (centres undefined), the cell count in test [1] amounted to 465. Besides, the inhibition in test [1] was 0.7% (inactive); in test [3], -28% (inactive); in test [7] it was 1.86% (inactive); in test [8] it was 7.53% (inactive). Also, the inhibition of aggregation in test [2] is -11.9% (inactive). The nuclei count in test [2] is 119%; in test [3] it was 102%. In addition, the fluorescence slope in test [4] is -0.276 (inactive); in test [6], 0.00562 (inactive). The NADPH fluorescence slope in test [5] is -8.5e-06 (inactive).
For the molecule `CC(C)(C)N(Cc1cc2ccccc2[nH]c1=O)C(=O)C1CCCCC1`, the cell count in test [1] was 510. In addition, the inhibition in test [1] is -1.4% (inactive); in test [3] it was 4% (inactive); in test [7] it was -3.62% (inactive); in test [8], 9.15% (inactive). The inhibition of aggregation in test [2] was -4.5% (inactive). The results for the nuclei count in test [2] and in test [3] were 110% and 95.6%, respectively. Further, the fluorescence slope in test [4] is -0.455 (inactive); in test [6], 0.00597 (inactive). The NADPH fluorescence slope in test [5] is -7.9e-05 (inactive).
As for `COCCn1c(-c2ccc(OC)c(OC)c2)nc2ccccc21`, the cell count in test [1] turned out to be 247. Further, the inhibition in test [1] was -1.1% (inactive); in test [3], 16.7% (inactive); in test [7], -2.29% (inactive); in test [8], 11% (inactive). For the same molecule, the inhibition of aggregation in test [2] was 28.5% (inactive). Besides, the nuclei count in test [2] stood at 85.8%; in test [3] it was 77.6%. Also, the fluorescence slope in test [4] is -0.536 (inactive); in test [6] it was 0.00485 (inactive). In addition, the NADPH fluorescence slope in test [5] is -3.2e-05 (inactive).
Consider `COc1ccccc1C1/C(=C(\O)c2c(C)nc3c(C)cccn23)C(=O)C(=O)N1CCCN(C)C` (centres undefined), for which the cell count in test [1] is 530. Also, the inhibition in test [1] is -2.6% (inactive); in test [3], 35.1% (inactive); in test [7], 10.7% (inactive); in test [8], 20.7% (inactive). Further, the inhibition of aggregation in test [2] was -6.8% (inactive). Also, the nuclei count in test [2] is 110%; in test [3], 121%. For the same molecule, the fluorescence slope was -0.298 (inactive) in test [4] and 0.00521 (inactive) in test [6]. Further, the NADPH fluorescence slope in test [5] was -5.5e-05 (inactive).
In the case of `Nc1ncnc2nc(SCCN3CCCCC3)[nH]c12`, in test [1], the cell count amounted to 189. Moreover, the inhibition in test [1] is -0.7% (inactive); in test [3] it was -0.1% (inactive); in test [7], 17.8% (inactive); in test [8], 10.9% (inactive). The inhibition of aggregation in test [2] was 5% (inactive). The nuclei count in test [2] worked out at 90.8%; in test [3], 92.4%. Further, the fluorescence slope in test [4] is -0.545 (inactive); in test [6], 0.00574 (inactive). For the same molecule, the NADPH fluorescence slope in test [5] is -3.4e-05 (inactive).
As for `COc1ccc(NC(=O)Nc2cc(C)ccc2OC)cc1`, the cell count in test [1] amounted to 217. The inhibition in test [1] is 8.3% (inactive); in test [3], -133% (inactive); in test [7] it was -39.1% (inactive); in test [8] it was -80.2% (inactive). Also, in test [2], the inhibition of aggregation is -1.8% (inactive). Besides, the nuclei count in test [2] worked out at 98.6%; in test [3] it was 120%. In addition, the fluorescence slope in test [4] was -0.422 (inactive); in test [6] it was 0.00547 (inactive). Moreover, the NADPH fluorescence slope in test [5] was -0.00041 (inactive).
Take `O=C1CC(c2ccc(Cl)cc2)n2nc(N3C(=O)c4ccccc4C3=O)nc2N1` (centres undefined): the cell count in test [1] is 346. Besides, the inhibition in test [1] was 11.4% (inactive); in test [3] it was 30.5% (inactive); in test [7] it was 16.6% (inactive); in test [8] it was 24.4% (inactive). In addition, the inhibition of aggregation in test [2] was -2.1% (inactive). In addition, the nuclei count came to 104% in test [2] and 98.9% in test [3]. Also, the fluorescence slope is -0.587 (inactive) in test [4] and 0.00353 (inactive) in test [6]. The NADPH fluorescence slope in test [5] was -3.9e-05 (inactive).
Consider `COC(=O)c1cc(Br)c(=O)n(CCN2CCOCC2)c1`, for which the cell count in test [1] turned out to be 563. The inhibition in test [1] was 5.4% (inactive); in test [3] it was 5.8% (inactive); in test [7] it was 13% (inactive); in test [8] it was 20.6% (inactive). Besides, the inhibition of aggregation in test [2] is 1.7% (inactive). The values for the nuclei count in test [2] and in test [3] were 96.1% and 104%, respectively. In addition, the fluorescence slope in test [4] is -0.43 (inactive); in test [6], 0.00578 (inactive). The NADPH fluorescence slope in test [5] is -6.4e-05 (inactive).
